Ki data for 25 compounds are collected here from ChEMBL document CHEMBL1135543, “Alpha(1)-adrenoceptor antagonists. 4. Pharmacophore-based design, synthesis, and biological evaluation of new imidazo-, benzimidazo-, and indoloarylpiperazine derivatives” (J Med Chem, 2002).

The Ki is a dissociation constant, usually derived from enzyme kinetics or from competition with a known ligand.

The target of test [1] is T1, Adrenergic receptor alpha-1 (Rattus norvegicus, UniProt P15823+P23944+P43140).
T1 sequence (P15823 whole entry): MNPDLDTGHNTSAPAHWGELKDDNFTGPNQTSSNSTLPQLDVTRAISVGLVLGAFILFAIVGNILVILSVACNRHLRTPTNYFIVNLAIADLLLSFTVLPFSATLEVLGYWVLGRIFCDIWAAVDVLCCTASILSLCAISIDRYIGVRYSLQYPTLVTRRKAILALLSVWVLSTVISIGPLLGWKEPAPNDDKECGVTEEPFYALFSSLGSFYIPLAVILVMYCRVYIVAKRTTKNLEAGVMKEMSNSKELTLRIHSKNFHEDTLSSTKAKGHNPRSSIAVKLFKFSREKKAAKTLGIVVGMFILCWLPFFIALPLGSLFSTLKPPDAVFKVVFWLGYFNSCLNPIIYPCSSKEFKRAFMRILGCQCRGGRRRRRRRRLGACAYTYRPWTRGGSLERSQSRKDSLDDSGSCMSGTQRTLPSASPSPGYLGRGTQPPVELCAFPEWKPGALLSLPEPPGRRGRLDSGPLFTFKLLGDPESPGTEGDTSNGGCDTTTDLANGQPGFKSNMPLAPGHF
T1 sequence (P23944 whole entry): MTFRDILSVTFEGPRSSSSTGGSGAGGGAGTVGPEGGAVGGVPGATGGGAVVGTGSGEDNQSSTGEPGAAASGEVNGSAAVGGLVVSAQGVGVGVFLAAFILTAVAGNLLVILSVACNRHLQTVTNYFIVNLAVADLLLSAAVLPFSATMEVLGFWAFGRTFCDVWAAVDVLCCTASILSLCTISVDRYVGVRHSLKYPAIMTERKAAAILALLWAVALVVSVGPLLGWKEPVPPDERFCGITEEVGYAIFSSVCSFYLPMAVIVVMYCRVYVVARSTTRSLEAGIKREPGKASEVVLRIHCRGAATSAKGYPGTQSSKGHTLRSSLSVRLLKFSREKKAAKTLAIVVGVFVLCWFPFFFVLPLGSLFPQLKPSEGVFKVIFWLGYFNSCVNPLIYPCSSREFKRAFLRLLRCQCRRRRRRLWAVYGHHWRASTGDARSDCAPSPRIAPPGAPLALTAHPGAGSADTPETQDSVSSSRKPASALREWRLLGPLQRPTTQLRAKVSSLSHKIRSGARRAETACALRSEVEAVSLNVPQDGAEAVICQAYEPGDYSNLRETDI
T1 sequence (P43140 whole entry): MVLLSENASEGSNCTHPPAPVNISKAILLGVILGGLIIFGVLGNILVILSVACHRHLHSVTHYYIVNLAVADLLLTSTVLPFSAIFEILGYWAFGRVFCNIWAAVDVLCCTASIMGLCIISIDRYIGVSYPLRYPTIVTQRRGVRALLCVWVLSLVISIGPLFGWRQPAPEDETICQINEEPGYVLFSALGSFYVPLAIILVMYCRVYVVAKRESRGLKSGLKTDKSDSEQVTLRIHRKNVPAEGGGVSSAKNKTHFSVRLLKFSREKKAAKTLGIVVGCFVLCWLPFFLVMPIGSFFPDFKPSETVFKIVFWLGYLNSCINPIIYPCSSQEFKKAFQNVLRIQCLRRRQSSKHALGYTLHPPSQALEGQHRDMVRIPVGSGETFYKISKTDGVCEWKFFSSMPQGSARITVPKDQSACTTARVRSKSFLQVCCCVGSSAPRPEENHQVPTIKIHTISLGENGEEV
In words: Binding affinity against Alpha-1 adrenergic receptor by displacing [3H]-prazosin radioligand in rat cortex membrane. The test is classed as cell membranes, Brain. The procedure, abridged: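 Rat cerebral cortex membranes washed in 50 mM Tris-HCl pH 7.7 with 5 mM EDTA, stored at –80 °C, then assayed in 50 mM Tris-HCl pH 7.7 (0.2–0.3 mg protein). Incubation 60 min at 25 °C with 0.1 nM [3H]prazosin; nonspecific binding defined with 1 μM prazosin. Seven displacer concentrations in triplicate, GF/C filtration. IC50 by log-probit, Ki by Cheng–Prusoff (Kd 0.24 nM).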

Test [2] addresses T2, 5-hydroxytryptamine receptor 1A (Rattus norvegicus, UniProt P19327).
T2 sequence (P19327 whole entry): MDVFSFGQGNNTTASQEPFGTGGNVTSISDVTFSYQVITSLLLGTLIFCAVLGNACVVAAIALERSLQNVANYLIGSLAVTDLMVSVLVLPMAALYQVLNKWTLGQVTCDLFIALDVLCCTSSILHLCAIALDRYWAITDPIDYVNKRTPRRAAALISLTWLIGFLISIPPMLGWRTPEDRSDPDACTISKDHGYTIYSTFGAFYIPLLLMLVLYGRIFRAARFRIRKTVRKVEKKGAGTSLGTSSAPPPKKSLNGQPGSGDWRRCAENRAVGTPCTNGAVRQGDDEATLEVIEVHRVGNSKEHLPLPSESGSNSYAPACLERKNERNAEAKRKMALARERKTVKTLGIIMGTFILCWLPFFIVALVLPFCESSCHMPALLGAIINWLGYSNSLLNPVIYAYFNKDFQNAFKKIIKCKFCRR
In words: Binding affinity against 5-hydroxytryptamine 1A receptor by displacing [3H]8-OH-DPAT radioligand in rat cortex membrane. The test is classed as cell membranes. The procedure, abridged: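 Rat cortex membranes, pre-incubated 10 min at 37 °C to remove endogenous 5-HT, stored at –80 °C, then resuspended in 50 mM Tris-HCl pH 7.4 (0.2–0.3 mg protein). GF/C filtration, scintillation counting.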

The target of test [3] is T3, Adrenergic receptor alpha-2 (Rattus norvegicus, UniProt P22086+P19328+P22909).
T3 sequence (P22086 whole entry): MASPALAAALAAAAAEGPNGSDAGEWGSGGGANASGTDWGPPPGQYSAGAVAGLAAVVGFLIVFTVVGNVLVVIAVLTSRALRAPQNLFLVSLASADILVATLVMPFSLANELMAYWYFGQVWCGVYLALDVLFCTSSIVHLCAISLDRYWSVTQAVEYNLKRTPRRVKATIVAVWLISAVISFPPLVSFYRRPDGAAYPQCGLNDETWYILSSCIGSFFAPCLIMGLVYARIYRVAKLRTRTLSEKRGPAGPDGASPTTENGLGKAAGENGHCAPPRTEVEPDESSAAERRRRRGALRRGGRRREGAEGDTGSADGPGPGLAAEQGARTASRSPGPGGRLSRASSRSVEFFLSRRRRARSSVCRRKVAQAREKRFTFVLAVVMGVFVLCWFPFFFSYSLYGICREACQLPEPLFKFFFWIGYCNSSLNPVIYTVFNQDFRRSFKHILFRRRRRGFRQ
T3 sequence (P19328 whole entry): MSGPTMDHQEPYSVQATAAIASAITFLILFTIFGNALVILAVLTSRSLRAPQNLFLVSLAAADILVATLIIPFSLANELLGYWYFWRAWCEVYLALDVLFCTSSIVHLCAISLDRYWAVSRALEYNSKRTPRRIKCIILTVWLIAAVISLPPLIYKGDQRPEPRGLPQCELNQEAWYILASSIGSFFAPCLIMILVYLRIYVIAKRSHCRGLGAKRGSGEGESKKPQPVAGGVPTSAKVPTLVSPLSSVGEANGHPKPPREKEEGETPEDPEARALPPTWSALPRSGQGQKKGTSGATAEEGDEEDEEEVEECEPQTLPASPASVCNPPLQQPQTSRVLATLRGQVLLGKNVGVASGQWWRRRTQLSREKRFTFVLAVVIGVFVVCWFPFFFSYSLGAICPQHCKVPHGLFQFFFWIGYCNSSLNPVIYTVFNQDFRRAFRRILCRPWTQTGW
T3 sequence (P22909 whole entry): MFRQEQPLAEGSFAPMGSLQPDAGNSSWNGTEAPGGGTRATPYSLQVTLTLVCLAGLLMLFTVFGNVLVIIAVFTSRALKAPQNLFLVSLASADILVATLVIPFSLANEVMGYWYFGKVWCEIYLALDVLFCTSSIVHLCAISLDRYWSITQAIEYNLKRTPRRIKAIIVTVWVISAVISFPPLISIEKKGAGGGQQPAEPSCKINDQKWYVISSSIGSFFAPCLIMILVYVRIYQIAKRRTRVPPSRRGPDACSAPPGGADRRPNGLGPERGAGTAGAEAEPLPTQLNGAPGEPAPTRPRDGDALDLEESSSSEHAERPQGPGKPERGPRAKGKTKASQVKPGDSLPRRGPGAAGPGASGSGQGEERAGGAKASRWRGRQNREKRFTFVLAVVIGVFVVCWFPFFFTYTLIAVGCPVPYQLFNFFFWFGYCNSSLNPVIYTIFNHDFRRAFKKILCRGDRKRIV
The test is described as follows: Binding affinity against Alpha-2 adrenergic receptor by displacing [3H]rauwolscine radioligand in rat cortex membrane. The test is classed as cell membranes, Brain.

In test [4] the target is T1, Adrenergic receptor alpha-1. The test is described as follows: Binding affinity against Alpha-1 adrenergic receptor by displacing [3H]prazosin radioligand in rat cortex membrane. Format: cell membranes, Brain.

Each structure is given as a SMILES string.

As to `COc1ccccc1N1CCN(CCCCCn2nc(-n3ccnc3)ccc2=O)CC1`, the Ki in test [1] was determined as 37.5 nM; in test [2], 223 nM; in test [3], 427 nM.
For the compound `COc1ccccc1N1CCN(CCCCCn2nc(-n3cnc4ccccc43)ccc2=O)CC1`, the inhibition constant (Ki) was found to be 3.1 nM in test [1], 127 nM in test [2] and 30.5 nM in test [3].
Take `O=c1ccc(-n2cnc3ccccc32)nn1CCCCN1CCN(c2ccccc2Cl)CC1`: the Ki in test [1] is 1.3 nM; in test [2] it was 181 nM; in test [3], 5.8 nM.
For `O=c1ccc(-n2cnc3ccccc32)nn1CCCCCCCN1CCN(c2ccccc2Cl)CC1`, in that order: 1 nM, 182 nM and 10.3 nM.
On to `COc1ccccc1N1CCN(CCn2nc(-n3ccnc3)ccc2=O)CC1`, for which the Ki came out at 237 nM in test [1] and 1492 nM in test [3].
Taken in the same sequence, the figures for `O=c1ccc(-n2ccnc2)nn1CCCCN1CCN(c2ccccc2Cl)CC1` were 24.6 nM and 65.2 nM.
In the case of `COc1ccccc1N1CCN(CCCCCCCn2nc(-n3ccc4ccccc43)ccc2=O)CC1`, the Ki is 1.1 nM in test [4], 181 nM in test [2] and 306 nM in test [3].
Consider `COc1ccccc1N1CCN(CCCCCCCn2nc(-n3cnc4ccccc43)ccc2=O)CC1`, for which the Ki in test [1] came out at 1.7 nM; in test [3] it was 89.8 nM.
Taken in the same sequence, the figures for `O=c1ccc(-n2ccnc2)nn1CCCCCCN1CCN(c2ccccc2Cl)CC1` were 29.7 nM and 138 nM.
For `COc1ccccc1N1CCN(CCCn2nc(-n3cnc4ccccc43)ccc2=O)CC1`, the Ki in test [2] worked out at 382 nM.
As to `COc1ccccc1N1CCN(CCn2nc(-n3cnc4ccccc43)ccc2=O)CC1`, the results for the Ki in test [1], in test [2] and in test [3] were 33 nM, 541 nM and 350 nM, respectively.
For `COc1ccccc1N1CCN(CCCCCCn2nc(-n3cnc4ccccc43)ccc2=O)CC1`, in that order: 6.4 nM, 106 nM and 113 nM.
Taken in the same sequence, the figures for `COc1ccccc1N1CCN(CCCn2nc(-n3ccc4ccccc43)ccc2=O)CC1` were 3.2 nM, 103 nM and 170 nM.
`O=c1ccc(-n2cnc3ccccc32)nn1CCN1CCN(c2ccccc2Cl)CC1`: the values for the Ki in test [1], in test [2] and in test [3] were 70.4 nM, 1010 nM and 265 nM, respectively.
`COc1ccccc1N1CCN(CCCCCCn2nc(-n3ccc4ccccc43)ccc2=O)CC1`: the results for the Ki in test [1], in test [2] and in test [3] were 2.8 nM, 514 nM and 104 nM, respectively.
In the case of `O=c1ccc(-n2cnc3ccccc32)nn1CCCCCN1CCN(c2ccccc2Cl)CC1`, the values for the Ki in test [1], in test [2] and in test [3] were 4.5 nM, 351 nM and 127 nM, respectively.
For `COc1ccccc1N1CCN(CCCCCn2nc(-n3ccc4ccccc43)ccc2=O)CC1`, in that order: 6.8 nM, 141 nM and 95.6 nM.
Consider `O=c1ccc(-n2cnc3ccccc32)nn1CCCCCCN1CCN(c2ccccc2Cl)CC1`, for which the figures for the Ki in test [1], in test [2] and in test [3] were 15.1 nM, 617 nM and 31.5 nM, respectively.
With `O=c1ccc(-n2ccnc2)nn1CCCCCN1CCN(c2ccccc2Cl)CC1`, the Ki in test [1] came to 23.3 nM; in test [2], 323 nM; in test [3] it was 134 nM.
As for `COc1ccccc1N1CCN(CCCCCCn2nc(-n3ccnc3)ccc2=O)CC1`, the values for the inhibition constant Ki in test [1] and in test [3] were 52.5 nM and 131 nM, respectively.
In test [2], `O=c1ccc(-n2cnc3ccccc32)nn1CCCN1CCN(c2ccccc2Cl)CC1` yielded a Ki of 461 nM.
As for `O=c1ccc(-n2ccnc2)nn1CCN1CCN(c2ccccc2Cl)CC1`, the Ki in test [1] turned out to be 472 nM; in test [3], 2072 nM.
Consider `COc1ccccc1N1CCN(CCCn2nc(-n3ccnc3)ccc2=O)CC1`, for which the affinity in test [2], expressed as Ki, was 463 nM.
`O=c1ccc(-n2ccnc2)nn1CCCN1CCN(c2ccccc2Cl)CC1` showed a Ki in test [2] of 617 nM.
In the case of `COc1ccccc1N1CCN(CCn2nc(-n3ccc4ccccc43)ccc2=O)CC1`, the Ki in test [1] was 22.7 nM; in test [2], 310 nM; in test [3] it was 1098 nM.
